Measurements from ChEMBL document CHEMBL1136923, “Highly potent, orally available anti-inflammatory broad-spectrum chemokine inhibitors” (J Med Chem, 2009).

Experiments:
Mus musculus [1] = experiment: Antiinflammatory activity in sc dosed mouse assessed as inhibition of LPS-induced TNFalpha upregulation measured 2 hrs after LPS challenge; type: functional
Mus musculus [2] = experiment: Antiinflammatory activity in mouse assessed as inhibition of LPS-induced TNFalpha upregulation at 0.0016 mg, sc measured 2 hrs after LPS challenge; type: functional
Outline: (§1)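 Murine sublethal endotoxemia: LPS given intraperitoneally, with serum TNF-α measured 2 h after the LPS injection as the end point. Compound was given subcutaneously or orally. Vehicle was 0.6% DMSO and 1% carboxymethylcellulose (final concentrations) in sterile water. Effect is reported as % relative to control.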

Mus musculus [3] = experiment: Antiinflammatory activity in mouse assessed as inhibition of LPS-induced TNFalpha upregulation at 0.75 ug, po measured 2 hrs after LPS challenge; type: functional; outline: as §1
[4] = target: C-C chemokine receptor type 2 (Homo sapiens) (UniProt P41597); experiment: Antagonist activity at CCR2 in human THP1 cells assessed as inhibition of CCL2-induced chemotaxis at 1 nM after 2 hrs by microtiter format trans-well migration assay; type: functional, cell-based; settings: THP-1
Outline: (§2)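 Microtiter trans-well migration assay in Gey's balanced salt solution with 1 mg/mL endotoxin-free BSA, no fetal calf serum. Migration ran 2 h at 37 °C. Compounds dissolved in DMSO and added to both top and bottom compartments, final DMSO 1%.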

[5] = target: C-C chemokine receptor type 2 (Homo sapiens) (UniProt P41597); experiment: Antagonist activity at CCR2 in human THP1 cells assessed as inhibition of CCL2-induced chemotaxis at 100 nM after 2 hrs by microtiter format trans-well migration assay; type: functional, cell-based; settings: THP-1; outline: as §2
Mus musculus [6] = experiment: Antiinflammatory activity in mouse assessed as inhibition of LPS-induced TNFalpha upregulation at 540 pg, po measured 2 hrs after LPS challenge; type: functional
Outline: (§3)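 Murine sublethal LPS endotoxemia screen. LPS is injected intraperitoneally and serum TNF-α is measured 2 h later as the end point. Compound is given subcutaneously or orally in a vehicle of 0.6% DMSO plus 1% carboxymethylcellulose (final concentrations) in sterile water. Values are % relative to control.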

Mus musculus [7] = experiment: Antiinflammatory activity in po dosed mouse assessed as inhibition of LPS-induced TNFalpha upregulation measured 2 hrs after LPS challenge; type: functional
Mus musculus [8] = experiment: Antiinflammatory activity in mouse assessed as inhibition of LPS-induced TNFalpha upregulation at 0.0186 ug, po measured 2 hrs after LPS challenge; type: functional; outline: as §1
Mus musculus [9] = experiment: Antiinflammatory activity in mouse assessed as inhibition of LPS-induced TNFalpha upregulation at 0.0016 ug, sc measured 2 hrs after LPS challenge; type: functional; outline: as §1
[10] = AUC (0 to t) in Sprague-Dawley rat at 3 mg/kg, po administered as single dose; type: ADME, organism-based; parameters: dose 3 mg/kg, route oral; settings: plasma
Outline: (§4)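 Male Sprague-Dawley rats, three per compound per route, single dose. IV vehicle 5% DMSO in 0.9% saline; oral gavage vehicle 1% carboxymethylcellulose in 0.9% saline; fed ad libitum. Plasma taken 5–480 min post-dose, extracted with 0.1% formic acid in acetonitrile, quantified by LC/MS/MS (positive mode). AUC(0–t) by linear/log trapezoidal rule; IV curve back-extrapolated assuming initial volume 0.26 L/kg.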

Mus musculus [11] = experiment: Antiinflammatory activity in po dosed mouse assessed as inhibition of LPS-induced TNFalpha upregulation measured 2 hrs after LPS challenge relative to control; type: functional; outline: as §3
[12] = Clearance in Sprague-Dawley rat at 1 mg/kg, iv administered as single dose; type: ADME, organism-based; parameters: dose 1 mg/kg, route intravenous; settings: in vivo
Outline: (§5)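 Male Sprague-Dawley rats, three per compound, receive a single intravenous dose in 5% DMSO in 0.9% saline. Food and water are given ad libitum. Plasma is taken at 5, 15, 30, 60, 120, 180, 240 and 480 min. Drug is measured by LC/MS/MS after extraction with 0.1% formic acid in acetonitrile. The curve is back-extrapolated to time zero assuming an initial volume of 0.26 L/kg.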

Mus musculus [13] = experiment: Antiinflammatory activity in mouse assessed as inhibition of LPS-induced TNFalpha upregulation at 0.016 ug, sc measured 2 hrs after LPS challenge; type: functional; outline: as §1
Rattus norvegicus = experiment: Plasma concentration in Sprague-Dawley rat at 3 mg/kg, po administered as single dose; type: ADME, organism-based; parameters: dose 3 mg/kg, route oral; settings: in vivo
Outline: (§6)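 Male Sprague-Dawley rats, three per compound, receive a single oral dose by gavage in 1% carboxymethylcellulose in 0.9% saline, with food and water ad libitum. Plasma is sampled from 5 to 480 min and drug is quantified by positive-mode LC/MS/MS after acetonitrile/formic acid extraction. The lower limit of quantitation is about 2 ng/mL. Exposure is AUC(0→t) by the linear/log trapezoidal rule, and F is oral fractional bioavailability.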

[14] = target: C-C chemokine receptor type 2 (Homo sapiens) (UniProt P41597); experiment: Antagonist activity at CCR2 in human THP1 cells assessed as inhibition of CCL2-induced chemotaxis at 0.1 nM after 2 hrs by microtiter format trans-well migration assay; type: functional, cell-based; settings: THP-1; outline: as §2
[15] = target: C-C chemokine receptor type 2 (Homo sapiens) (UniProt P41597); experiment: Antagonist activity at CCR2 in human THP1 cells assessed as inhibition of CCL2-induced chemotaxis after 2 hrs by microtiter format trans-well migration assay; type: functional, cell-based; settings: THP-1; outline: as §2
Mus musculus [16] = experiment: Antiinflammatory activity in sc dosed mouse assessed as inhibition of LPS-induced TNFalpha upregulation measured 2 hrs after LPS challenge relative to control; type: functional; outline: as §3
[17] = target: C-C chemokine receptor type 2 (Homo sapiens) (UniProt P41597); experiment: Antagonist activity at CCR2 in human THP1 cells assessed as inhibition of CCL2-induced chemotaxis at 10 nM after 2 hrs by microtiter format trans-well migration assay; type: functional, cell-based; settings: THP-1; outline: as §2
Mus musculus [18] = experiment: Antiinflammatory activity in mouse assessed as inhibition of LPS-induced TNFalpha upregulation at 0.0186 mg, po measured 2 hrs after LPS challenge; type: functional; outline: as §1
[19] = Fractional bioavailability in Sprague-Dawley rat at 3 mg/kg, po administered as single dose; type: ADME, organism-based; settings: in vivo; outline: as §6
Mus musculus [20] = experiment: Antiinflammatory activity in mouse assessed as inhibition of LPS-induced TNFalpha upregulation at 0.068 ug, po measured 2 hrs after LPS challenge; type: functional; outline: as §1
[21] = Volume of distribution at steady state in Sprague-Dawley rat at 1 mg/kg, iv administered as single dose; type: ADME, organism-based; parameters: dose 1 mg/kg, route intravenous; settings: in vivo, read-out: Vdss; outline: as §5
Mus musculus [22] = experiment: Antiinflammatory activity in mouse assessed as inhibition of LPS-induced TNFalpha upregulation at 0.00016 mg, sc measured 2 hrs after LPS challenge; type: functional
Outline: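 Murine sublethal endotoxemia: LPS given intraperitoneally, serum TNF-α measured 2 h after LPS injection. Compound vehicle 0.6% DMSO plus 1% carboxymethylcellulose (final concentrations) in sterile water.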

[23] = Cmax in Sprague-Dawley rat at 3 mg/kg, po administered as single dose; type: ADME, organism-based; parameters: dose 3 mg/kg, route oral; settings: in vivo; outline: as §6
Mus musculus [24] = experiment: Antiinflammatory activity in mouse assessed as inhibition of LPS-induced TNFalpha upregulation at 0.016 mg, sc measured 2 hrs after LPS challenge; type: functional; outline: as §1
Mus musculus [25] = experiment: Antiinflammatory activity in mouse assessed as inhibition of LPS-induced TNFalpha upregulation at 0.0027 ug, po measured 2 hrs after LPS challenge; type: functional; outline: as §1
Mus musculus [26] = experiment: Antiinflammatory activity in mouse assessed as inhibition of LPS-induced TNFalpha upregulation at 0.0066 ug, sc measured 2 hrs after LPS challenge; type: functional; outline: as §1
[27] = target: C-C chemokine receptor type 2 (Homo sapiens) (UniProt P41597); experiment: Antagonist activity at CCR2 in human THP1 cells assessed as inhibition of CCL2-induced chemotaxis at 1000 nM after 2 hrs by microtiter format trans-well migration assay; type: functional, cell-based; settings: THP-1; outline: as §2
[28] = Half life in Sprague-Dawley rat at 1 mg/kg, iv administered as single dose; type: ADME, organism-based; parameters: dose 1 mg/kg, route intravenous; settings: in vivo; outline: as §5
[29] = AUC (0 to t) in Sprague-Dawley rat at 1 mg/kg, iv administered as single dose; type: ADME, organism-based, Plasma; parameters: dose 1 mg/kg, route intravenous; settings: Sprague-Dawley, plasma; outline: as §4

Chain of C-C chemokine receptor type 2 (Homo sapiens) (P41597 whole entry, looked up): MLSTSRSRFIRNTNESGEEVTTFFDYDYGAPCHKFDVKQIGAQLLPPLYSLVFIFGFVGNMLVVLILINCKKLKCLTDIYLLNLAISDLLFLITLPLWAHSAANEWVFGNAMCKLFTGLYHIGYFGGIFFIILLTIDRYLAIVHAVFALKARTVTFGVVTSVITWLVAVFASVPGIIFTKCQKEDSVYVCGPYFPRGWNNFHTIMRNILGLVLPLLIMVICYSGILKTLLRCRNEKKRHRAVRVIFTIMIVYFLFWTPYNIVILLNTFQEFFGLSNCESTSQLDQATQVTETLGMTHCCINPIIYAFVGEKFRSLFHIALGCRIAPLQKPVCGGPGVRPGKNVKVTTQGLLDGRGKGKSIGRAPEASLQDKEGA

Compound: CC1(C(=O)N[C@H]2CCCCNC2=O)CCCCC1
- ED50 (Mus musculus [1]): 0.33 µg/kg
- inhibition (INH) (Mus musculus [2]): 73%
- inhibition (INH) (Mus musculus [3]): 70%
- inhibition [4]: 98%
- inhibition [5]: 99%
- inhibition (INH) (Mus musculus [6]): -1%
- ED50 (Mus musculus [7]): 0.33 µg/kg
- inhibition (INH) (Mus musculus [8]): 64%
- inhibition (INH) (Mus musculus [9]): 11%
- AUC(0-t) [10]: 7.17 ng·h/mL
- inhibition (INH) (Mus musculus [11]): 90%
- clearance [12]: 55 mL/min/kg
- inhibition (INH) (Mus musculus [13]): 71%
- Cp (Rattus norvegicus): < 2 ng/mL
- inhibition [14]: 38%
- ED50 [15]: 0.09 nM
- inhibition (INH) (Mus musculus [16]): 90%
- inhibition [17]: 100%
- inhibition (INH) (Mus musculus [18]): 90%
- bioavailability [19]: 5%
- inhibition (INH) (Mus musculus [20]): 64%
- Vd [21]: 0.6 L/kg
- inhibition (INH) (Mus musculus [22]): 74%
- Cmax [23]: 3 ng/mL
- inhibition (INH) (Mus musculus [24]): 88%
- inhibition (INH) (Mus musculus [25]): 14%
- inhibition (INH) (Mus musculus [26]): 52%
- inhibition [27]: 100%
- half-life [28]: 11 min
- AUC(0-t) [29]: 48.3 ng·h/mL
